High-throughput results from PubChem BioAssay.
Hits are enriched below; roughly 3.2% of the tested compounds scored in any of these assays.
PRMT1 inh – PRMT1 methyltransferase inhibitors, primary screen, biochemical, fluorescence polarization. 370,000 tested, 1.3% active. recombinant PRMT1, activity-based probe fluorescence polarization. inhibition, % at 2.79 µM. Protein arginine N-methyltransferase 1 (Homo sapiens), Q99873. AID 652257, 2013;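 active = inhibition above about 21% made by adding two undisclosed values, limit read from the data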
rCAG binder – binders of r(CAG) RNA repeats, primary screen, biochemical, fluorescence; r(CAG) RNA repeat, TO-PRO-1 dye displacement fluorescence; inhibition, % at 3 µM; 370,000 tested, 1.3% active; AID 651821, 2012;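 active = inhibition above the plate cutoff, the mean of all test compounds on that plate plus 3 SD, cut at about 35% in these data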;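 also: 0% = DMSO alone and 100% = 100 µM mitoxantrone as full dye displacement; higher means more dye released from RNA so lower well fluorescence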
ABHD4 inh – ABHD4 inhibitors, primary screen, biochemical, fluorescence polarization, mouse | purified mABHD4, FP-Rh probe fluorescence polarization | (Lyso)-N-acylphosphatidylethanolamine lipase (Mus musculus), Q8VD66 | inhibition, % at 8.92 µM | AID 720543, 2013 | 370,000 tested, 0.54% active;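 active = inhibition exceeding the mean over every tested compound plus 3 SD, cut at about 30% in these data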;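 also: 0% = plate median of compound wells and 100% = S159A mutant with DMSO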
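assay system = mABHD4 protein | compound dosing = single nominal dose of 8.92 µM, 0.89% DMSO final | read-out basis = percent inhibition of probe binding, normalized to plate controls | schedule = Enzyme–compound pre-incubation 45 min, then probe 60 min, both 25 °C | detection = fluorescence polarization, excitation 525 nm, emission 598 nm, BODIPY TMR filters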
DAGLB inhibitor – DAGLB lipase inhibitors, primary screen, biochemical, fluorescence, HTS. Diacylglycerol lipase-beta (Homo sapiens), Q8NCG7. HEK293T DAGLB membrane lysate, EnzChek fluorogenic substrate. inhibition, % at 5.17 µM. 340,000 tested, 0.059% active; in the data active = inhibition above about 34%;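 also: 0% = enzyme with vehicle and 100% = wells lacking enzyme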
HTRA1 inh – HTRA1 serine protease inhibitors, primary screen, biochemical, fluorescence polarization, HTS; Q92743; 340,000 tested, 0.5% active; recombinant HTRA1, FP-rhodamine activity-based probe; inhibition, % at 5.96 µM; in the data active = inhibition above about 36%;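 also: 0% = enzyme with DMSO and 100% = wells lacking enzyme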
Target sequence (Q92743 whole entry, looked up): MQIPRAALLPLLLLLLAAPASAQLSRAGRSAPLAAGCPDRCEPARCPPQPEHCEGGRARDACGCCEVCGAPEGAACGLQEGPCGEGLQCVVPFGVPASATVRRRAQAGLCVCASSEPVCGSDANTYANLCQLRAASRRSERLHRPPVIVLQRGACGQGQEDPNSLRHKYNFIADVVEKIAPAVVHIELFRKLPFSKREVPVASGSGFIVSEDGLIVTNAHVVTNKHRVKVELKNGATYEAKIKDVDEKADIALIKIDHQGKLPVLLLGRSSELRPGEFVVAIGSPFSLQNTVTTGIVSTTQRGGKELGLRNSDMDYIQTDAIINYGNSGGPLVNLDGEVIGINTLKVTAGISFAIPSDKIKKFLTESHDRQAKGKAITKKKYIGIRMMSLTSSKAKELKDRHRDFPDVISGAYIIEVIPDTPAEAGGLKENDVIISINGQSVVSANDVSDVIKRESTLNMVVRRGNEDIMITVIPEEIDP
LEDGF integ inh – blockers of LEDGF/p75-dependent integrase strand transfer – biochemical, TR-FRET, high throughput, primary screen. inhibition, % at 3.7 µM. 370,000 tested, 0.64% active. AID 743269, 2014. HIV-1 integrase (with human LEDGF/p75). TR-FRET IN-LEDGF/p75 DNA integration, Eu/Cy5;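 active = inhibition above the screen-wide mean plus 3 SD, cut at about 13% in these data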;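 also: signal is the Cy5 over europium emission ratio at 671 and 618 nm; 0% = plate median of compound wells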
PRMT1 confirm – PRMT1 methyltransferase inhibitors, confirmation, biochemical, fluorescence polarization, triplicate | 3,300 tested, 42% active | recombinant His-PRMT1, activity-based probe fluorescence polarization | shares compounds with PRMT1 inh | inhibition, % at 2.79 µM;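 active = mean inhibition across replicates above the hit cutoff derived for the earlier primary screen, cut at about 22% in these data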
* marks the source's active call; other numbers are inactive results; . = not tested or not shown.

SMILES | PRMT1 inh | rCAG binder | ABHD4 inh | DAGLB inhibitor | HTRA1 inh | LEDGF integ inh | PRMT1 confirm
N#CC1=C(N)OC2=C(CC/C2=C\c2ccccc2)C1c1ccccc1 (configuration not stated) | 27* | -3 | 0 | -84 | -21 | 1 | 48*
O=C(CC(SCCO)c1ccc2c(c1)OCO2)c1ccco1 (configuration not stated) | 39* | 7 | 7 | 0 | -1 | 0 | 44*
COc1ccc(NC(=S)N(Cc2cccnc2)Cc2ccco2)cc1 | 0 | -3 | -1 | 1 | 2 | 0 | .
O=C(COc1ccccc1)Nc1nnc(-c2ccco2)o1 | 1 | 3 | 0 | -3 | -2 | -3 | .
O=C1CC(N2CCC(O)(c3ccc(Br)cc3)CC2)C(=O)N1c1ccc(Cl)cc1 (configuration not stated) | 33* | -1 | 5 | 1 | -1 | -1 | 0
N#CC(C#N)=C1C=CC=CN1/C(=C\c1ccccc1Cl)C(=O)c1ccccc1 | 29* | 4 | 14 | 3 | -8 | -5 | 32*
O=C(Nc1ccccc1N1CCCCC1)c1ccc(F)cc1 | -4 | -5 | 2 | -23 | -14 | 1 | .
CC1=C(CO)C(=O)OC([C@@H](C)C2CC[C@H]3C4C[C@H]5O[C@]56[C@@H](O)C=CC(=O)[C@]6(C)C4CC[C@]23C)C1 (some centres not stated) | 9 | 3 | 9 | 4 | -12 | 1 | .
CCN1/C(=C\C=C2\C(=O)N(C)C(=S)N2C)Sc2ccccc21 | 21 | 1 | -17 | -3 | -13 | 0 | .
Cc1cn([C@H]2C[C@H](O)[C@@H](CNCc3ccc(F)c(N4CCOCC4)c3)O2)c(=O)[nH]c1=O | 6 | -1 | 7 | 1 | -5 | -1 | .
CCS(=O)(=O)NCc1ccc2c(c1)cc(C)n2C | 0 | 11 | -2 | 6 | 22 | 3 | .
COc1ccc(CCNC2CC(=O)N(CCc3ccccc3)C2=O)cc1 (configuration not stated) | 45* | -7 | -2 | -5 | 0 | -3 | -1
Cc1cc(O)cc2c1C(=O)/C(=C/c1ccco1)O2 | 28* | 8 | 9 | -1 | 1 | 13 | 19
CC1(C(=O)NS(=O)(=O)c2ccccc2)CCN1C(=O)Cc1cc(F)ccc1F (configuration not stated) | 1 | 2 | 1 | . | . | -5 | .
COc1ccc(S[C@]2(C(=O)N3CCN(C(C)=O)CC3)CC(=O)N(C(=O)C3CC3)[C@@H]2c2ccc(OC)cc2)cc1 | 53* | 5 | 3 | . | . | -3 | 44*
Cc1cc(Cn2nc(-c3ccccc3C)cc2C(=O)O)on1 | -1 | -2 | -3 | -2 | -1 | -1 | .
CC(C)(C)C(=O)NC(=S)Nc1ccc(Cl)c(C(=O)O)c1 | 6 | 3 | -10 | -2 | 1 | 3 | .
Cc1nc(-c2ccc(Cl)cc2)sc1C1(C)CC(c2cccnc2)=NO1 (configuration not stated) | 2 | 1 | 1 | 0 | -12 | 1 | .
CC(C)(C)NC(=O)CN(C(=O)CSc1nnc(COc2ccccc2)o1)c1cccc(F)c1 | -1 | -6 | -7 | -4 | 0 | -3 | .
CN1/C(=C/C(=O)c2cccs2)Sc2ccccc21 | 25* | 0 | 4 | 0 | -3 | -2 | 1
COc1ccc(N2C(=O)CC(SCCc3nc4ccccc4[nH]3)C2=O)cc1 (configuration not stated) | 26* | 3 | -1 | -1 | 1 | 6 | -2
CCOC(=O)c1cc(-c2ccc(/C=C3/C(=O)NC(=O)C(C#N)=C3C)o2)ccc1Cl | 5 | 14 | 4 | 9 | 8 | -1 | .
CC(CCc1ccccc1)NC(=O)CN1CCN(Cc2ccccc2)C1=O (configuration not stated) | -1 | -3 | 1 | 0 | 2 | -2 | .
N#CC(Sc1ccccn1)c1ccc(Cl)cc1 (configuration not stated) | 46* | -4 | -2 | -4 | -2 | 5 | 35*
O=C(Nc1ccc2[nH]ncc2c1)C1CCC1 | -3 | 3 | 4 | -1 | 3 | -3 | .
CC(C)CN(C(=O)COC(=O)CCCc1nc2ccccc2s1)c1c(N)n(Cc2ccccc2)c(=O)[nH]c1=O | 3 | -3 | 5 | 4 | 1 | -2 | .
COc1ccccc1CNC(=O)C1CCN(S(=O)(=O)c2cccc([N+](=O)[O-])c2)CC1 | 3 | 7 | -7 | 0 | -6 | -3 | .
c1cc(-c2ccc(CN3CCOCC3)cc2)n2ccnc2c1 | -2 | 3 | -2 | . | . | 2 | .
Oc1c(C=Nc2cccnc2)sc2ccccc12 | 65* | 2 | -15 | -1 | 3 | -5 | 45*
